Reference: ChEMBL document CHEMBL3826935, “Synthesis and Pharmacology of (Pyridin-2-yl)methanol Derivatives as Novel and Selective Transient Receptor Potential Vanilloid 3 Antagonists” (J Med Chem, 2016)

Columns and labels:
[1] = biological target: T1, Transient receptor potential cation channel subfamily V member 3 (Homo sapiens, UniProt Q8NET8); assay: Antagonist activity at human TRPV3 expressed in recombinant HEK293 cells assessed as inhibition of 2-APB induced currents by patch-clamp electrophysiological assay; assay type: cell-based
T1 sequence (Q8NET8 whole entry): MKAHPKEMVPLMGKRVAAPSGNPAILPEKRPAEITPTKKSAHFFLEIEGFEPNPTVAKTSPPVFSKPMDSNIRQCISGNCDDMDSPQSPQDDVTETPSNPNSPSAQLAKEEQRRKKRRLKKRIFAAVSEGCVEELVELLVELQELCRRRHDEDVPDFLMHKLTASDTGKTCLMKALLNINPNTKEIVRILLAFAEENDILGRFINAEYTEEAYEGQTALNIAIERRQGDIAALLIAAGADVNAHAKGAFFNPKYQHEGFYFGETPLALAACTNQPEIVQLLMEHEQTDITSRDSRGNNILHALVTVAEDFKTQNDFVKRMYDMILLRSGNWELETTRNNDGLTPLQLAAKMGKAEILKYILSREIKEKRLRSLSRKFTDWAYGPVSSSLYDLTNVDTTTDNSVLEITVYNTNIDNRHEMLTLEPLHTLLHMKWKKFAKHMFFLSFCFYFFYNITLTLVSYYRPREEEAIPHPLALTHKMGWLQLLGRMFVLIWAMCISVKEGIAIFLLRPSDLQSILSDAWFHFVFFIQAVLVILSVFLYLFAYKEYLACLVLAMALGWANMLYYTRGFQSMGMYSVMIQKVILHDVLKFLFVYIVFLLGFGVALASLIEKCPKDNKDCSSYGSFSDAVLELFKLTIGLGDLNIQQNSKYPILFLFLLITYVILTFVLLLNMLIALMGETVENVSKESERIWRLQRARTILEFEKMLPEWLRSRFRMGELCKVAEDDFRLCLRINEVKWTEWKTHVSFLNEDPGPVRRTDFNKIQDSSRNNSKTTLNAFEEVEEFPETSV

[2] = biological target: Sodium channel protein type 5 subunit alpha (Homo sapiens, UniProt Q14524); assay: Binding affinity to Nav1.5 (unknown origin) at 10 uM
Method in brief: (§1)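 Selectivity screen at 10 µM across CEREP and internal target panels. Readout is percent binding, with 50% as the threshold.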

[3] = biological target: Sodium channel protein type 10 subunit alpha (Homo sapiens) (UniProt Q9Y5Y9); assay: Binding affinity to Nav1.8 (unknown origin) at 10 uM; method in brief: as §1
[4] = tested on: Rattus norvegicus; assay: Antiallodynic activity in po dosed chronic constriction injury Sprague-Dawley rat model of neuropathic pain assessed as attenuation of mechanical allodynia induced by von Frey hair stimulation to the ipsilateral hind paw; assay type: functional, organism-based
Method in brief: (§2)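 Rat neuropathic pain models dosed orally. Mechanical allodynia measured by von Frey stimulation of the injured ipsilateral paw, with a 15 g threshold taken as maximal possible effect and results expressed as %MPE. Vehicle 10% DMSO in PEG; n = 6 per group.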

[5] = tested on: Rattus norvegicus; assay: Antiallodynic activity in po dosed sciatic nerve ligation Sprague-Dawley rat model of neuropathic pain assessed as attenuation of mechanical allodynia induced by von Frey hair stimulation to the ipsilateral hind paw; assay type: functional, organism-based; method in brief: as §2
[6] = tested on: Rattus norvegicus; assay: Antiallodynic activity in Sprague-Dawley rat reserpine model of central pain assessed as increase in reserpine induced muscle pressure threshold at 10 to 100 mg/kg, po measured at 1 hr post dosing; assay type: functional, organism-based
[7] = tested on: Rattus norvegicus; assay: Toxicity in Sprague-Dawley rat reserpine model of central pain assessed as overt impairments at 10 to 100 mg/kg, po; assay type: organism-based; conditions: in vivo
[8] = biological target: T2, Transient receptor potential cation channel subfamily V member 3 (Homo sapiens) (UniProt Q8NET8); assay: Antagonist activity at human TRPV3 expressed in recombinant HEK293 cells assessed as inhibition of 2-APB induced calcium flux by FLIPR analysis; assay type: cell-based
T2 sequence (whole entry): T1 sequence (Q8NET8 whole entry)
Method in brief: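 HEK293 cells stably expressing human TRPV3 (I25V variant), plated the day before in DMEM + 10% FBS at 37 °C, 5% CO2. Calcium 4 dye loaded in Ca/Mg-free HEPES D-PBS pH 7.4 for 1–2 h at room temperature. Compound dilutions added with 3 min baseline, then 2-APB at 60 µM final; Ca2+ flux read 3 min on FLIPR. Kb from at least duplicates, averaged across independent runs.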

[9] = biological target: T2, Transient receptor potential cation channel subfamily V member 3 (Homo sapiens); assay: Antagonist activity at human TRPV3 expressed in recombinant HEK293 cells assessed as free plasma level adjusted concentration for inhibition of 2-APB induced calcium flux by FLIPR analysis; assay type: cell-based
Method in brief: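 FLIPR Kb from the 2-APB (60 µM final) Ca2+ flux assay in human TRPV3 HEK293 cells, converted to an unbound value using the measured free fraction in plasma.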

[10] = Fraction unbound in human plasma; assay type: ADME, cell-free
[11] = species: Rattus norvegicus; assay: Cardiotoxicity in rat assessed as increase in cardiac contractility at plasma concentration of 4.7 ug/ml; assay type: toxicity, organism-based

Sodium channel protein type 5 subunit alpha, sequence (Q14524 whole entry): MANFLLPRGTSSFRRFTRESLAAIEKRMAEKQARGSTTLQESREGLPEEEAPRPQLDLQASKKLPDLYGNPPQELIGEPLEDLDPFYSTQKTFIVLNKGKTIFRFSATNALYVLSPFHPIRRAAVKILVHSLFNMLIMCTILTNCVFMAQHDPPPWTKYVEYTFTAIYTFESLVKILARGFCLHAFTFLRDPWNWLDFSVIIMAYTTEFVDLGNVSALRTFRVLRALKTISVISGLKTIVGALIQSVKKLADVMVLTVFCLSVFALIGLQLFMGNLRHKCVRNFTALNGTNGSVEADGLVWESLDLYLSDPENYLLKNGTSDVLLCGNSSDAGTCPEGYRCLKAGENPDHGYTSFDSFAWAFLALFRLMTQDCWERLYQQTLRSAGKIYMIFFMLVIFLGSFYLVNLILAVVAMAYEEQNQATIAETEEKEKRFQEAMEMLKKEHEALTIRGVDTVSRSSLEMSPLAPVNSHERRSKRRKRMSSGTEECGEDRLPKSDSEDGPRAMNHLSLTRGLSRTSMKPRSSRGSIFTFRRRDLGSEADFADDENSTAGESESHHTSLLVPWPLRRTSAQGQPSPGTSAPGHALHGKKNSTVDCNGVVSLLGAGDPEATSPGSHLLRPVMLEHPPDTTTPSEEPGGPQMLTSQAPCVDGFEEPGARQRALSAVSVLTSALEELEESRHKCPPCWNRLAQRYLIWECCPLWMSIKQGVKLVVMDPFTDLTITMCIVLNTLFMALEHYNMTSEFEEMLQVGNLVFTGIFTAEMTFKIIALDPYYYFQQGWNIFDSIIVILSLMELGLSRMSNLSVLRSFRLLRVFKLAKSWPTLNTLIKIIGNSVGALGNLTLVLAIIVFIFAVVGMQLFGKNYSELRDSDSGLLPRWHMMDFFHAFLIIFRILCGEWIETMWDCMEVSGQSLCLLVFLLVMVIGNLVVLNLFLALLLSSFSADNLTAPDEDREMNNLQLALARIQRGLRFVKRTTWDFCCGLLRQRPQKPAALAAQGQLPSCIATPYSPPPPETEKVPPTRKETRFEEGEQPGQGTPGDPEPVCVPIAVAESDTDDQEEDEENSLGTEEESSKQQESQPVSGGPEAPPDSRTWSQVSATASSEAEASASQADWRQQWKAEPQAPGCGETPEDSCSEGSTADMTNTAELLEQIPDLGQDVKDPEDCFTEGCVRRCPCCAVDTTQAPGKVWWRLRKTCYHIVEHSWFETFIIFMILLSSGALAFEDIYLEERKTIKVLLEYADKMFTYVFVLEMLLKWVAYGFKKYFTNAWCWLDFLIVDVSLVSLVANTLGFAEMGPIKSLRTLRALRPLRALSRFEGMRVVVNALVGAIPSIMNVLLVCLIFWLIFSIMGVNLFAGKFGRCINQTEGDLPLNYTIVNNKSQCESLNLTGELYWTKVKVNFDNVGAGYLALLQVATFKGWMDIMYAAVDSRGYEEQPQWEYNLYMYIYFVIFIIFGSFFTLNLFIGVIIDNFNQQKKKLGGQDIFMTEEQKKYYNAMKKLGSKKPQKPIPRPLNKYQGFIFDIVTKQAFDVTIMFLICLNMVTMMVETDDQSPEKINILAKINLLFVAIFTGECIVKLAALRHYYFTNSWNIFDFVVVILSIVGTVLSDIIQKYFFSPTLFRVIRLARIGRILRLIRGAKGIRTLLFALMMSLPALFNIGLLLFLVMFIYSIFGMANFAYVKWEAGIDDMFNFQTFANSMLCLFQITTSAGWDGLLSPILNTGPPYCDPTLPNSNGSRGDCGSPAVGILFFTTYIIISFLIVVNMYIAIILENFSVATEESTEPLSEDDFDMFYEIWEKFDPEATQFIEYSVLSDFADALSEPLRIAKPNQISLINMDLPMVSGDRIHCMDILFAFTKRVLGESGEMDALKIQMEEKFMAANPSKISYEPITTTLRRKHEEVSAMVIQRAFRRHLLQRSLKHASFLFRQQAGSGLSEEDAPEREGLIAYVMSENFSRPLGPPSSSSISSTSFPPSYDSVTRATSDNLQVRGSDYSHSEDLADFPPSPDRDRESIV
Sodium channel protein type 10 subunit alpha (Homo sapiens), sequence (Q9Y5Y9 whole entry, looked up): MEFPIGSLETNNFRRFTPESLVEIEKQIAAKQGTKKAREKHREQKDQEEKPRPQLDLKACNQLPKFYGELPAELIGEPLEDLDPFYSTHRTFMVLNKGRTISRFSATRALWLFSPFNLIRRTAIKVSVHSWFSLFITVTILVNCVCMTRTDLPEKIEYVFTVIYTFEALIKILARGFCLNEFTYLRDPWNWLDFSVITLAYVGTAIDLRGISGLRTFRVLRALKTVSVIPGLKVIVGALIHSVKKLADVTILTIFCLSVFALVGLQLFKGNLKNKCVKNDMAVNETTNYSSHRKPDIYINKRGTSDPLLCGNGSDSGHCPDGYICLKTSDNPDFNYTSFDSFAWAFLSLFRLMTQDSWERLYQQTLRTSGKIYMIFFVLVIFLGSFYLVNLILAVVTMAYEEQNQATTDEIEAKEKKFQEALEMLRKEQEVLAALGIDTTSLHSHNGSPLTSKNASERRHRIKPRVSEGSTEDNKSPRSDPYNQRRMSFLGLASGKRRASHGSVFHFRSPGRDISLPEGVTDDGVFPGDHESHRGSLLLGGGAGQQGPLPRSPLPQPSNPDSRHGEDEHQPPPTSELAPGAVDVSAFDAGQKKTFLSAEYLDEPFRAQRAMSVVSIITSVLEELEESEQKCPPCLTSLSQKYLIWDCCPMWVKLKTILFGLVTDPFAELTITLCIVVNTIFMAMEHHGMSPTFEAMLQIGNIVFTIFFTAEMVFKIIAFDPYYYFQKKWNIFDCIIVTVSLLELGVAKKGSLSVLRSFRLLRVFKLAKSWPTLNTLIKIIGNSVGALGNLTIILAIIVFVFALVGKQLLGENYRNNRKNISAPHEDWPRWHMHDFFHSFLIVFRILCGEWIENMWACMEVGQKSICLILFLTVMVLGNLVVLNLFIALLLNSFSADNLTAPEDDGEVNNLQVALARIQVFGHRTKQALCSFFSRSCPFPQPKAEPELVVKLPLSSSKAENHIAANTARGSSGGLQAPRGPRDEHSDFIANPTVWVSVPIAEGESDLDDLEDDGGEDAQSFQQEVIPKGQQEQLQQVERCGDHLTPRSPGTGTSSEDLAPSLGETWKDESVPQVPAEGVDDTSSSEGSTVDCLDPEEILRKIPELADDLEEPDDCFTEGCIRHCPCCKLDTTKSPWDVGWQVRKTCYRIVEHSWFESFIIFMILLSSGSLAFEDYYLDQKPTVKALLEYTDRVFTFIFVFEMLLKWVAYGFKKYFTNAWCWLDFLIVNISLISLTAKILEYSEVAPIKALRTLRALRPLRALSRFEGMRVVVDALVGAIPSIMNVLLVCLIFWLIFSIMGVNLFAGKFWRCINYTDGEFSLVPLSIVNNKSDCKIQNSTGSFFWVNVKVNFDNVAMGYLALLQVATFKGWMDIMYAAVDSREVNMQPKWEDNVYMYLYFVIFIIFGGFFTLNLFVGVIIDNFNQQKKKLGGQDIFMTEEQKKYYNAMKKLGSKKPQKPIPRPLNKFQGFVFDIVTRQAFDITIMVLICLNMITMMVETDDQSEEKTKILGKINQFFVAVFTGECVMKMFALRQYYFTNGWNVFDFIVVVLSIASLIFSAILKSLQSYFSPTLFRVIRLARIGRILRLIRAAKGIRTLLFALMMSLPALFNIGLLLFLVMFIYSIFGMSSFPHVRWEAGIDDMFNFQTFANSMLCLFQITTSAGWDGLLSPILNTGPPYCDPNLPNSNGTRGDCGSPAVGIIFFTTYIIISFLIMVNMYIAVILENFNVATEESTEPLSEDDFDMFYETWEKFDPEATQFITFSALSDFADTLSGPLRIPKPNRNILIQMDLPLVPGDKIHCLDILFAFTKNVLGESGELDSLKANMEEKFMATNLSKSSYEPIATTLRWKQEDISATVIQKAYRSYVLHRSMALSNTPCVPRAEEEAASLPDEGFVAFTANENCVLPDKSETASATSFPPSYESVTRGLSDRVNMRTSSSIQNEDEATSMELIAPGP

With C[C@]1(O)C[C@](c2cc(C(F)(F)F)ccn2)([C@H](O)c2ccccn2)C1 (mixture of isomers) as the molecule, how does the IC50 [1] read?
Its IC50 is 380 nM.

And the Activity [2]?
Its Activity is under 50%.

And the Activity [3]?
The Activity was under 50%.

And the Activity [4]?
The Activity was “Dose-dependent effect”.

What about the EC50 [4] of the same molecule?
Its EC50 is 11 µmol.

And the Activity [5]?
The Activity was “Dose-dependent effect”.

And the EC50 [5]?
The EC50 was 11 µmol.

And the Activity [6]?
The Activity was “Dose-dependent effect”.

What about the Activity [7] of the same molecule?
Its Activity is “Non-toxic”.

And the Kb [8]?
The Kb was 560 nM.

What about the Kb [9] of the same molecule?
The Kb was 620 nM.

What about the fraction unbound [10] of the same molecule?
The fraction unbound was 0.89.

And the Activity [11]?
The Activity was “Non-toxic”.
